ChEMBL document CHEMBL1134791, “2- and 3-substituted 1,4-naphthoquinone derivatives as subversive substrates of trypanothione reductase and lipoamide dehydrogenase from Trypanosoma cruzi: synthesis and correlation between redox cycling activities and in vitro cytotoxicity” (J Med Chem, 2001)
pEC50, pIC50: −log10 of the molar value.

How the values were obtained:
Trypanothione reductase = Trypanothione reductase (Trypanosoma cruzi, UniProt P28593); test: Inhibitory activity against Trypanosoma cruzi trypanothione disulfide reductase, assay in presence of 57 uM T(S)2.
Chain of Trypanothione reductase (P28593 whole entry): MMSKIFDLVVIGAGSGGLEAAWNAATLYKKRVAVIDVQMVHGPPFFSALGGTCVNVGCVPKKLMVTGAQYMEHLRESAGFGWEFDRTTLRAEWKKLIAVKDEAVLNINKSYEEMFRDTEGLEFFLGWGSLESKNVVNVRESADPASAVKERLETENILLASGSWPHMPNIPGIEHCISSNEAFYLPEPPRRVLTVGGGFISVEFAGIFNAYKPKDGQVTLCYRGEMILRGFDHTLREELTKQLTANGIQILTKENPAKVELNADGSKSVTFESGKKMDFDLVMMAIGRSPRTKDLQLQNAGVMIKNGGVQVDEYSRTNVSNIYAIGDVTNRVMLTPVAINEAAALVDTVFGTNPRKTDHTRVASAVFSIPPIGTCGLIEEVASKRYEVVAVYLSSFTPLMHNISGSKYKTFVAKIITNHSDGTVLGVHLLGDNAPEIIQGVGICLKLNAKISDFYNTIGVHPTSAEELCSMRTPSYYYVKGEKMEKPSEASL
How it was run: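 Assay contained 250 µM NADPH, 57 µM T(S)₂, inhibitor at 0.3–50 µM and 1% DMSO final. Started with enzyme; NADPH loss followed at 340 nm. IC50 in duplicate.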

Trypanosoma brucei = test: In vitro antiparasitic activity against Trypanosoma brucei was tested by sigmoidal regression analysis; format: functional; details: read-out: ED50 (the source's name)
How it was run: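 T. b. brucei S427 bloodstream trypomastigotes at 2 × 10⁵/mL in HMI-18 medium, in triplicate, with a 3-fold dilution series starting at 30 µM. Incubated 3 days at 37 °C in 5% CO₂. Pentamidine served as positive control. Viability read by tetrazolium colorimetric assay on day 3. ED50 by sigmoidal regression.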

Trypanosoma cruzi = test: In vitro antiparasitic activity against Trypanosoma cruzi was tested by sigmoidal regression analysis; format: functional; details: read-out: ED50 (the source's name)
How it was run: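 Mouse peritoneal macrophages (female CD1, starch-elicited, harvested 24 h) infected with L. donovani amastigotes (strain MHOM/ET/67/L82, hamster spleen) or T. cruzi Y-strain trypomastigotes (5:1, from MDCK overlay). Infected cells exposed to a 3-fold dilution series in quadruplicate for 5 days (L. donovani) or 3 days (T. cruzi). Giemsa-stained slides scored for % macrophages cleared of amastigotes versus untreated cultures. ED50 by sigmoidal regression.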

Q: What does the source list for CC1=C(CCCCC(=O)O)C(=O)c2ccccc2C1=O?
A: pIC50 (Trypanothione reductase): < 4.30; pEC50 (Trypanosoma brucei): < 3.96; pEC50 (Trypanosoma cruzi): 4.36

Q: With CC1=C(CCCCCC(=O)O)C(=O)c2ccccc2C1=O as the compound, how does the pIC50 (Trypanothione reductase) read?
A: The pIC50 was less than 4.30.

Q: And the pEC50 (Trypanosoma brucei)?
A: The pEC50 was 5.28.

Q: What about the pEC50 (Trypanosoma cruzi) of the same compound?
A: The pEC50 was 4.77.

Q: Which results are given for CC1=C(CCCCC(=O)O)C(=O)c2c(O)cccc2C1=O?
A: pIC50 (Trypanothione reductase): < 4.30; pEC50 (Trypanosoma brucei): < 5.00; pEC50 (Trypanosoma cruzi): 4.38

Q: With CC1=C(CCCCCC(=O)O)C(=O)c2c(O)cccc2C1=O as the compound, how does the pIC50 (Trypanothione reductase) read?
A: Its pIC50 is less than 4.30.

Q: And the pEC50 (Trypanosoma brucei)?
A: Its pEC50 is less than 5.48.

Q: What about the pEC50 (Trypanosoma cruzi) of the same compound?
A: Its pEC50 is 4.49.

Q: With CC1=C(CCCNC(=O)OC(C)(C)C)C(=O)c2c(O)cccc2C1=O as the compound, how does the pIC50 (Trypanothione reductase) read?
A: The pIC50 was less than 4.60.

Q: And the pEC50 (Trypanosoma brucei)?
A: Its pEC50 is 6.22.

Q: What about the pEC50 (Trypanosoma cruzi) of the same compound?
A: The pEC50 was 5.43.

Q: What does the source list for O=C(O)CCCCCC1=C(CCCCCC(=O)O)C(=O)c2ccccc2C1=O?
A: pIC50 (Trypanothione reductase): < 4.30; pEC50 (Trypanosoma brucei): 4.32; pEC50 (Trypanosoma cruzi): < 4.13

Q: Which results are given for CC1=C(CCCCC(=O)NCCCN2CCN(CCCNC(=O)CCCCC3=C(C)C(=O)c4cccc(O)c4C3=O)CC2)C(=O)c2c(O)cccc2C1=O?
A: pIC50 (Trypanothione reductase): 5.60; pEC50 (Trypanosoma brucei): < 5.89; pEC50 (Trypanosoma cruzi): 4.76

Q: With CC1=C(CCC(=O)NCCCCNCCCNC(=O)CCC2=C(C)C(=O)c3ccccc3C2=O)C(=O)c2ccccc2C1=O as the compound, how does the pIC50 (Trypanothione reductase) read?
A: Its pIC50 is 5.57.

Q: What about the pEC50 (Trypanosoma brucei) of the same compound?
A: Its pEC50 is 5.31.

Q: And the pEC50 (Trypanosoma cruzi)?
A: Its pEC50 is 4.89.

Q: CN1CCN(CCCNC(=O)CCC2=C(CCC(=O)NCCCN3CCN(C)CC3)C(=O)c3c(O)cccc3C2=O)CC1 was tested. Which pIC50 (Trypanothione reductase) did it give?
A: Its pIC50 is less than 4.30.

Q: And the pEC50 (Trypanosoma brucei)?
A: The pEC50 was 4.67.

Q: What about the pEC50 (Trypanosoma cruzi) of the same compound?
A: Its pEC50 is less than 4.30.

Q: With O=C(O)CCCCC1=C(CCCCC(=O)O)C(=O)c2c(O)cccc2C1=O as the compound, how does the pIC50 (Trypanothione reductase) read?
A: Its pIC50 is less than 4.30.

Q: What about the pEC50 (Trypanosoma brucei) of the same compound?
A: Its pEC50 is less than 4.10.

Q: And the pEC50 (Trypanosoma cruzi)?
A: The pEC50 was 4.10.

Q: What does the source list for CC1=C(CCCC(=O)NCCCCNCCCNC(=O)CCCC2=C(C)C(=O)c3cccc(O)c3C2=O)C(=O)c2c(O)cccc2C1=O?
A: pIC50 (Trypanothione reductase): 5.64; pEC50 (Trypanosoma brucei): < 5.35; pEC50 (Trypanosoma cruzi): 4.34

Q: How did the pIC50 (Trypanothione reductase) turn out when CC1=C(CCC(=O)O)C(=O)c2c(O)cccc2C1=O was run?
A: Its pIC50 is less than 4.30.

Q: What about the pEC50 (Trypanosoma brucei) of the same compound?
A: The pEC50 was less than 4.96.

Q: What about the pEC50 (Trypanosoma cruzi) of the same compound?
A: The pEC50 was 4.34.

Q: CN1CCN(C(=O)CCCC2=C(CCCC(=O)N3CCN(C)CC3)C(=O)c3c(O)cccc3C2=O)CC1 was tested. Which pIC50 (Trypanothione reductase) did it give?
A: Its pIC50 is 4.76.

Q: What about the pEC50 (Trypanosoma brucei) of the same compound?
A: Its pEC50 is 4.50.

Q: What about the pEC50 (Trypanosoma cruzi) of the same compound?
A: The pEC50 was less than 4.32.

Q: With CC1=C(NCCCC/N=C2/C(=O)c3ccccc3C(O)=C2C)C(=O)c2ccccc2C1=O as the compound, how does the pIC50 (Trypanothione reductase) read?
A: The pIC50 was less than 4.24.

Q: What about the pEC50 (Trypanosoma brucei) of the same compound?
A: Its pEC50 is less than 4.90.

Q: And the pEC50 (Trypanosoma cruzi)?
A: Its pEC50 is less than 4.90.

Q: How did the pIC50 (Trypanothione reductase) turn out when CN(C)CCCN1CCN(CC2=C(N3CCN(CCCN(C)C)CC3)C(=O)c3ccccc3C2=O)CC1 was run?
A: Its pIC50 is less than 4.24.

Q: What about the pEC50 (Trypanosoma brucei) of the same compound?
A: Its pEC50 is less than 4.90.

Q: And the pEC50 (Trypanosoma cruzi)?
A: Its pEC50 is less than 4.90.

Q: How did the pIC50 (Trypanothione reductase) turn out when CC1=C(CCC(=O)N2CCN(C)CC2)C(=O)c2c(O)cccc2C1=O was run?
A: The pIC50 was 4.30.

Q: And the pEC50 (Trypanosoma brucei)?
A: The pEC50 was 4.28.

Q: What about the pEC50 (Trypanosoma cruzi) of the same compound?
A: Its pEC50 is less than 4.06.

Q: With CC1=C(NCCCN2CCN(CCCN)CC2)C(=O)c2ccccc2C1=O as the compound, how does the pIC50 (Trypanothione reductase) read?
A: Its pIC50 is 5.22.

Q: What about the pEC50 (Trypanosoma cruzi) of the same compound?
A: The pEC50 was less than 4.90.

Q: How did the pIC50 (Trypanothione reductase) turn out when CC1=C(CCCCC(=O)NCCCCNCCCNC(=O)CCCCC2=C(C)C(=O)c3cccc(O)c3C2=O)C(=O)c2c(O)cccc2C1=O was run?
A: Its pIC50 is 5.77.

Q: What about the pEC50 (Trypanosoma brucei) of the same compound?
A: Its pEC50 is less than 5.82.

Q: What about the pEC50 (Trypanosoma cruzi) of the same compound?
A: Its pEC50 is 5.40.

Q: What does the source list for CC1=C(CCCCCNC(=O)OC(C)(C)C)C(=O)c2c(O)cccc2C1=O?
A: pIC50 (Trypanothione reductase): < 4.60; pEC50 (Trypanosoma brucei): 5.60; pEC50 (Trypanosoma cruzi): 4.88

Q: Which results are given for CC1=C(CCCC(=O)NCCCNCCCNC(=O)CCCC2=C(C)C(=O)c3cccc(O)c3C2=O)C(=O)c2c(O)cccc2C1=O?
A: pIC50 (Trypanothione reductase): 5.70; pEC50 (Trypanosoma brucei): < 5.34; pEC50 (Trypanosoma cruzi): 4.33

Q: How did the pIC50 (Trypanothione reductase) turn out when CC1=C(O)c2ccccc2C(=O)/C1=N\CCCN1CCN(C)CC1 was run?
A: Its pIC50 is less than 4.24.

Q: And the pEC50 (Trypanosoma brucei)?
A: The pEC50 was less than 4.90.

Q: What about the pEC50 (Trypanosoma cruzi) of the same compound?
A: Its pEC50 is less than 5.21.

Q: CC1=C(CCCCCC(=O)NCCCCNCCCNC(=O)CCCCCC2=C(C)C(=O)c3cccc(O)c3C2=O)C(=O)c2c(O)cccc2C1=O was tested. Which pIC50 (Trypanothione reductase) did it give?
A: The pIC50 was 5.80.

Q: What about the pEC50 (Trypanosoma brucei) of the same compound?
A: The pEC50 was 6.52.

Q: What about the pEC50 (Trypanosoma cruzi) of the same compound?
A: Its pEC50 is 4.61.

Q: CC1=C(CCCCCC(=O)NCCCN2CCN(CCCNC(=O)CCCCCC3=C(C)C(=O)c4cccc(O)c4C3=O)CC2)C(=O)c2c(O)cccc2C1=O was tested. Which pIC50 (Trypanothione reductase) did it give?
A: Its pIC50 is 5.80.

Q: And the pEC50 (Trypanosoma brucei)?
A: Its pEC50 is less than 5.89.

Q: And the pEC50 (Trypanosoma cruzi)?
A: The pEC50 was 4.94.

Q: CC1=C(CCCC(=O)O)C(=O)c2c(O)cccc2C1=O was tested. Which pIC50 (Trypanothione reductase) did it give?
A: The pIC50 was less than 4.30.

Q: And the pEC50 (Trypanosoma brucei)?
A: Its pEC50 is 4.11.

Q: And the pEC50 (Trypanosoma cruzi)?
A: The pEC50 was less than 3.96.

Q: CC1=C(CCCC(=O)NCCCN2CCN(C)CC2)C(=O)c2c(O)cccc2C1=O was tested. Which pIC50 (Trypanothione reductase) did it give?
A: The pIC50 was 4.49.

Q: And the pEC50 (Trypanosoma brucei)?
A: The pEC50 was 4.64.

Q: And the pEC50 (Trypanosoma cruzi)?
A: Its pEC50 is 4.30.

Q: CC1=C(CCCCNC(=O)OC(C)(C)C)C(=O)c2c(O)cccc2C1=O was tested. Which pIC50 (Trypanothione reductase) did it give?
A: Its pIC50 is less than 4.60.

Q: What about the pEC50 (Trypanosoma brucei) of the same compound?
A: Its pEC50 is 5.85.

Q: What about the pEC50 (Trypanosoma cruzi) of the same compound?
A: Its pEC50 is 5.15.

Q: Which results are given for CC1=C(CCCC(=O)N2CCN(C)CC2)C(=O)c2ccccc2C1=O?
A: pEC50 (Trypanosoma brucei): 5.04; pEC50 (Trypanosoma cruzi): 4.57

Q: CC1=C(CCCCCNC(=O)OC(C)(C)C)C(=O)c2ccccc2C1=O was tested. Which pIC50 (Trypanothione reductase) did it give?
A: Its pIC50 is less than 4.30.

Q: And the pEC50 (Trypanosoma brucei)?
A: Its pEC50 is 5.57.

Q: What about the pEC50 (Trypanosoma cruzi) of the same compound?
A: Its pEC50 is 5.37.

Q: Which results are given for CC1=C(CCCCC(=O)NCCCCNCCCNC(=O)CCCCC2=C(C)C(=O)c3ccccc3C2=O)C(=O)c2ccccc2C1=O?
A: pIC50 (Trypanothione reductase): 5.85; pEC50 (Trypanosoma brucei): 5.36; pEC50 (Trypanosoma cruzi): 5.05
